In article PMC9389372 (RSC Advances, 2022):

Key:
[1] = target: Human acetylcholinesterase (Homo sapiens, UniProt P22303); experiment: AChE inhibition, modified Ellman's spectrophotometric method; type: biochemical; conditions: for inhibition at 1000 µM: read-out: AChE % inhibition, 10^−3 M
[2] = target: human butyrylcholinesterase (Homo sapiens, UniProt P06276); experiment: BChE inhibition, modified Ellman's spectrophotometric method; type: biochemical; conditions: for inhibition at 100 µM / inhibition at 1000 µM: read-out: BChE % inhibition
Chain of human butyrylcholinesterase (P06276 29-602): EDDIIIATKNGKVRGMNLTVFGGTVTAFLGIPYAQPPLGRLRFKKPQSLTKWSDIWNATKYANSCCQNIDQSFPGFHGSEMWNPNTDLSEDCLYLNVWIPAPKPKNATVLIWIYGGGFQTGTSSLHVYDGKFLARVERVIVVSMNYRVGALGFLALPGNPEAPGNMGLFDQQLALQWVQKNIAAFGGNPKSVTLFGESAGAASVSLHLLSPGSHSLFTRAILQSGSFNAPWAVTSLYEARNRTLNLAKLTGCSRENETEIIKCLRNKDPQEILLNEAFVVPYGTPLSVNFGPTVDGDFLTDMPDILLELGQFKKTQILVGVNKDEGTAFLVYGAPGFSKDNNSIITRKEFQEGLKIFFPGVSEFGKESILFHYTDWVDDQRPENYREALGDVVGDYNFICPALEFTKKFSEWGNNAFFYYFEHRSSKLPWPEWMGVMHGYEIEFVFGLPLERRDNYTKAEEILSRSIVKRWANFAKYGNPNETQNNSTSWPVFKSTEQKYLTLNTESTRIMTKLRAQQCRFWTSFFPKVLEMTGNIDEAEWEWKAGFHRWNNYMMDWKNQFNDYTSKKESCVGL

MAO-A = target: T1, MAO-A (Homo sapiens, UniProt P21397); experiment: MAO-A inhibition, in vitro fluorometric method; type: biochemical; conditions: for inhibition at 100 µM / inhibition at 1000 µM: read-out: MAO-A % inhibition
T1 sequence (P21397 1-527): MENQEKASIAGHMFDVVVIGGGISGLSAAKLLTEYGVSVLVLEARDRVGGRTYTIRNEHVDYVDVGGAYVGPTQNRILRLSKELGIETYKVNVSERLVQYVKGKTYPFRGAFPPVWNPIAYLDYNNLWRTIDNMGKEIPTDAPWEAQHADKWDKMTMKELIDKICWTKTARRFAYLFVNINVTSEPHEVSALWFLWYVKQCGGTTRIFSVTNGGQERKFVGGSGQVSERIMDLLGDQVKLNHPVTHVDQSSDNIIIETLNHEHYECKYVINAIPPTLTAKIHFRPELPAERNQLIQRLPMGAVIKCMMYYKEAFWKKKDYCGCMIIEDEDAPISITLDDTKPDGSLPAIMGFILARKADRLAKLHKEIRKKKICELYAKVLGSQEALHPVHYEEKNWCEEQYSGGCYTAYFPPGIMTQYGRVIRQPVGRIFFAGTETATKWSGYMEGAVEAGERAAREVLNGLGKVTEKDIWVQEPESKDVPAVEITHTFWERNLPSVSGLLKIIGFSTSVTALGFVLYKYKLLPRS

beta amyloid 1–42 (Aβ42) = beta amyloid 1–42 (Aβ42) (Homo sapiens, UniProt P05067); experiment: fluorometric beta amyloid 1–42; type: biochemical; conditions: for inhibition at 0.01 µM / inhibition at 0.1 µM / inhibition at 1 µM / inhibition at 10 µM: read-out: Percent inhibition of beta amyloid 1–42 (Aβ42) peptide aggregation
Chain of beta amyloid 1–42 (Aβ42) (P05067 672-713): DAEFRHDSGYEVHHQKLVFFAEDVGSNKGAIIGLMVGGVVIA

Cytotoxicity, MTT assay = type: cell-based; conditions: mouse, NIH/3T3 mouse embryonic fibroblast cells
Method in brief: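 NIH/3T3 mouse embryonic fibroblasts, incubated according to the supplier's recommendation, were seeded at 1 × 10⁴ cells per well. Viability was read by MTT assay following the group's previously described standard procedure.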

MAO-B = target: T2, MAO-B (Homo sapiens, UniProt P27338); experiment: MAO-B inhibition, in vitro fluorometric method; type: biochemical
T2 sequence (P27338 1-520): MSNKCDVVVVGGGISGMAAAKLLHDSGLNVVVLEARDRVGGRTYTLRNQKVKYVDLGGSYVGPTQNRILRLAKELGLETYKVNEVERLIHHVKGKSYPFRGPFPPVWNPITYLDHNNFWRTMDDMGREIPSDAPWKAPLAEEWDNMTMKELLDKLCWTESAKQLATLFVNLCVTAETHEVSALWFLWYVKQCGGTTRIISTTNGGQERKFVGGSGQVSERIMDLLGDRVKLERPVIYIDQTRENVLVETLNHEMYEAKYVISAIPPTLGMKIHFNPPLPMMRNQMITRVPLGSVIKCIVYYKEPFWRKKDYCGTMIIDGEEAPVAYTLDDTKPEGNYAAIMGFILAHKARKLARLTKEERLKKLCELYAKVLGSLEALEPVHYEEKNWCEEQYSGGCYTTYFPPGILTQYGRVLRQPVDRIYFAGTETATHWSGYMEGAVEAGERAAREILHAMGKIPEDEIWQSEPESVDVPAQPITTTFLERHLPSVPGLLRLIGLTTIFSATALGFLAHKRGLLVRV

Chain of Human acetylcholinesterase (P22303 32-614): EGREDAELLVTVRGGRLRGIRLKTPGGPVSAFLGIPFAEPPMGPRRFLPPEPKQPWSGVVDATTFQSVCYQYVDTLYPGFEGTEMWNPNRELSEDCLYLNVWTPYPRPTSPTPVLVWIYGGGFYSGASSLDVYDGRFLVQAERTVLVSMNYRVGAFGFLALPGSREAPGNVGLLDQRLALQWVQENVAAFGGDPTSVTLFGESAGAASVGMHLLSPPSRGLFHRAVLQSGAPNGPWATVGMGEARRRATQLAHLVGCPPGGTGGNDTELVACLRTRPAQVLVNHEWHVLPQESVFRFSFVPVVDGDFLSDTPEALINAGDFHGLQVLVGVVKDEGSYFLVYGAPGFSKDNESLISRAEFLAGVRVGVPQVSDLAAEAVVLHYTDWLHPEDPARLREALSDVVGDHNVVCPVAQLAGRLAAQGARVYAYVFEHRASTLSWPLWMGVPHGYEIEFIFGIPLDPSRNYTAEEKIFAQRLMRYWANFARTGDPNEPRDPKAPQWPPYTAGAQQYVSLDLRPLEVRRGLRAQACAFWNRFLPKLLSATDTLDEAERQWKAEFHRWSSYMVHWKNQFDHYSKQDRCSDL

Compound | inhibition at 1000 µM [1] | IC50 [2] | inhibition at 100 µM [2] | inhibition at 1000 µM [2] | IC50 (MAO-A) | inhibition at 100 µM (MAO-A) | inhibition at 1000 µM (MAO-A) | inhibition at 0.01 µM (beta amyloid 1–42 (Aβ42)) | inhibition at 0.1 µM (beta amyloid 1–42 (Aβ42)) | inhibition at 1 µM (beta amyloid 1–42 (Aβ42)) | inhibition at 10 µM (beta amyloid 1–42 (Aβ42)) | IC50 (Cytotoxicity, MTT assay) | IC50 [1] | IC50 (MAO-B) | IC50 (beta amyloid 1–42 (Aβ42))
CN(C)CCN1CCN(Cc2ccc(C(=O)Nc3nc4ccccc4s3)cc2)CC1 [4f, N-(Benzo[d]thiazol-2-yl)-4-((4-(2-(dimethylamino)ethyl)piperazine-1-yl)methyl)benzamide] | 96.4 ± 1.4% | > 1000 µM | 32.8 ± 0.6% | 45.3 ± 0.9% | > 100 µM | 41.3 ± 0.9% | 67.9 ± 1.1% | 58.6 ± 1.1% | 80.8 ± 2.1% | 90.6 ± 3.1% | 97.3 ± 3.2% | 72.9 ± 2.7 µM | – | – | –
COc1ccc2sc(NC(=O)c3ccc(CN4CCN(CCN(C)C)CC4)cc3)nc2c1 [4m, 4-((4-(2-(Dimethylamino)ethyl)piperazine-1-yl)methyl)-N-(5-methoxybenzo[d]thiazol-2-yl)benzamide] | 95.3 ± 1.2% | > 1000 µM | 31.9 ± 0.8% | 42.4 ± 0.8% | > 100 µM | 37.9 ± 0.8% | 61.3 ± 0.9% | 53.6 ± 1% | 72.5 ± 2.2% | 88.9 ± 2% | 94.7 ± 2.1% | – | 0.0278 ± 0.001 µM | 0.0567 ± 0.0022 µM | 0.199 ± 0.0088 µM
